MDM2 E3 inh: inhibitors of human Mdm2 E3 ubiquitin ligase; hit rate 0.11% among 210,000; AID 1230; cell-based MDM2 ubiquitination luciferase reporter, 2 h; 0 = plate control, 100 = twice control, blank-subtracted; signal enhancement, % at 5 µM;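 active = signal enhancement of 30% or more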;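 also: luminescence tracks abundance of the self-degrading MDM2-luciferase fusion protein; higher signal means inhibition of MDM2 E3 ligase activity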
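system = mammalian cells stably expressing self-ubiquitinating, self-degrading MDM2 E3–luciferase fusion | quantity = 2000 cells per well seeded | incubation = 4 h cell settling then 2 h compound exposure, 37 °C | signal = SteadyLite luminescence, 15 min reagent step | benchmarks = plate control and blank wells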
S1P3 antagonist: S1P3 (human) receptor antagonism. CHO S1P3 NFAT-BLA reporter, FRET fluorescence, antagonist mode. inhibition, % at 4.98 µM. hit rate 0.27% among 170,000. Q99500;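 active = inhibition above the plate cutoff, the mean inhibition of test wells on that plate plus 3 SD, cut at about 28% in these data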;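 also: cells challenged with S1P at its EC80 of 0.8 µM; blue over green emission ratio from cleaved BLA substrate after 4 h stimulation; 0% = S1P-stimulated wells and 100% = unstimulated DMSO-only wells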
Target sequence (Q99500 whole entry, looked up): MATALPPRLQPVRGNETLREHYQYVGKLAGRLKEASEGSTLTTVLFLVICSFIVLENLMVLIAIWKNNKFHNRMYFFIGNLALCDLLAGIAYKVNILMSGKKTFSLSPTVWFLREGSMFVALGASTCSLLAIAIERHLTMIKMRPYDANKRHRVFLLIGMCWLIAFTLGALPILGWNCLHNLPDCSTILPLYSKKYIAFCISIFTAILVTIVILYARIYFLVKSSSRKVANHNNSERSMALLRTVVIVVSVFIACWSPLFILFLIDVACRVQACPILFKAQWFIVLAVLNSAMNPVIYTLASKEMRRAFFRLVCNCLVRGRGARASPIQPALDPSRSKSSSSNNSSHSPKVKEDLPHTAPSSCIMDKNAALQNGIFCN
S1P4 antag: blocks the human S1P4 receptor. O95977. S1P4-expressing cells, antagonist mode, reporter read-out. inhibition, % at 4.98 µM. hit rate 0.26% among 220,000. AID 1510; in the data active = inhibition above about 29%;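 also: 0% = wells stimulated with agonist and 100% = vehicle wells without agonist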
S1P4 agonist: activates the human S1P4 receptor | O95977 | S1P4-expressing cell line, agonist reporter assay | activation, % at 4.98 µM | hit rate 0.35% among 220,000; in the data active = activation above about 11%;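 also: 0% = DMSO vehicle and 100% = reference agonist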
Lmaj promast: Leishmania major promastigote growth inhibition. Leishmania major promastigotes, resazurin fluorescence viability. inhibition, % at 10 µM. hit rate 9% among 200,000. AID 1063; in the data active = inhibition above about 50%;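 also: promastigotes grown with compound for 44 hours at 28 °C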
Starred values were filed as active, the others as inactive; . = no result shown. Only a selection was taken, and hits are over-represented in it overall.

SMILES	MDM2 E3 inh	S1P3 antagonist	S1P4 antag	S1P4 agonist	Lmaj promast
CCS(=O)(=O)N1CCN(Cc2ccccc2OC)CC1	-4	-23	-7	0	60*
COc1cccc(OCCCN2CCN(S(=O)(=O)c3ccc(NC(C)=O)cc3)CC2)c1	-19	.	6	1	68*
CCCCNC(=O)c1cc2c(-c3ccc(Cl)cc3)nn(C)c2s1	9	-13	-7	-1	-1
CCC(=O)Nc1ccc(Nc2ccccc2)cc1	-5	-26	-22	1	93*
COc1ccccc1N(CC(=O)NC1CCCC1)C(=O)c1oc(C(C)(C)C)cc1C	-11	17	-69	-1	62*
O=[N+]([O-])c1cc(S(=O)(=O)N2CCCCC2)ccc1NCCN1CCOCC1	-5	-29	-17	2	8
COC(=O)c1ccc(-c2noc(CN3C[C@H]4CC[C@H]3C4)n2)cc1	6	6	-7	0	98*
CCCCCn1c(=O)[nH]c2cc(C(=O)NCCCN3CCC(C)CC3)ccc2c1=O	5	.	-1	1	58*
CN1CCN(C(=O)c2cc3nc(-c4ccc(F)cc4)cc(C(F)(F)F)n3n2)CC1	-19	17	-15	1	4
CC(C)CCN1CCN(Cc2cnc(-c3ccccc3)s2)CC1CCO (stereo unspecified)	-4	9	-16	1	88*
CC(C)N1CCN(c2ccncc2S(=O)(=O)N2CCOCC2)CC1	-13	.	-3	0	11
CC(C(=O)c1ccc(Br)cc1)[n+]1cccc(NC(=O)c2ccccc2)c1 (stereo unspecified)	-10	-1	-4	1	56*
CCOC(=O)C1CCCN(C(=O)c2sc3nc(-c4ccc(OC)cc4)cn3c2C)C1 (stereo unspecified)	4	9	-7	-1	100*
CNC(=S)N/N=C/C1=CCC2CC1C2(C)C (stereo unspecified)	2	-3	4	-1	97*
CCOC(=O)c1c(-c2ccccc2)oc2ccc(O)c(CN3CCN(C)CC3)c12	-4	-4	17	-1	89*
CCOC(=O)C1=C(N)OC2=C(C(=O)CC(C)C2)C1c1cccnc1 (stereo unspecified)	3	0	-20	3	70*
CC1CCc2c(nc3ncnn3c2N2CCN(c3ccccc3F)CC2)C1 (stereo unspecified)	.	-5	.	.	.
Cc1c(CCOC(=O)CC23CC4CC(CC(C4)C2)C3)sc[n+]1Cc1ccccc1	1	.	-14	-1	100*
COc1ccc(OCC(O)CN(CCO)CC(O)Cn2ccc3ccccc32)cc1 (stereo unspecified)	13	1	-7	0	-2
COc1cccc(C2C(C(=O)c3cc4ccccc4o3)=C(O)C(=O)N2CCN(C)C)c1OC (stereo unspecified)	.	.	-3	2	-19
S=C(Nc1ccccc1Cl)N(Cc1cccnc1)Cc1ccco1	-8	1	-11	-1	95*
NC(=O)C1(N2CCCCC2)CCN(C(=S)Nc2cccc(Cl)c2)CC1	-11	8	-14	0	-6
CSC1=NCCN1C(=O)c1ccc(S(=O)(=O)N2CCCCC2)cc1	-8	4	-6	166*	-6
CCCC(C(=O)NC(C)(C)C)N(C(=O)c1snc(C(N)=O)c1N)c1ccc2c(c1)OCCO2 (stereo unspecified)	-22	-12	-6	1	52*
O=C(NNC(=O)c1ccc(Oc2ccc(C3SCCS3)cc2)o1)c1ccc(Cl)cc1	4	10	8	-1	.
SMILES	MDM2 E3 inh	S1P3 antagonist	S1P4 antag	S1P4 agonist	Lmaj promast
O=C(CN1c2ccccc2Sc2ccccc21)NNC(=S)Nc1ccc(Cl)cc1Cl	-2	.	-7	-1	-3
CC1=CC(C)(C)N2C(=O)C3(C(C#N)=C(N)OC4=C3C(=O)CC(C)(C)C4)c3cccc1c32 (stereo unspecified)	-8	-14	-3	-4	0
O=S(=O)(c1ccc(Cl)cc1)N1CCC(N2CCOCC2)CC1	-6	.	-12	-2	91*
COc1ccc(-c2nn(-c3ccccc3)cc2C(=O)N2CCOCC2)cc1	-5	12	-1	-1	-4
CCOC(=O)C(=O)NNc1ccccc1C	-10	-5	-5	2	72*
CC1CCN(c2nc(/C=C/c3ccccc3)nc3ccccc23)CC1	0	-5	-20	-1	63*
COC(=O)c1ccc(-c2noc(CN(Cc3ccncc3)CC3CCCO3)n2)cc1 (stereo unspecified)	18	8	-3	-1	71*
O=C1CCCC(=O)N1c1ccc(N2CCN(c3ccccc3)CC2)c([N+](=O)[O-])c1	-1	-10	-4	0	-8
Cc1nc2ccccn2c1C(=O)N=Nc1c(O)n(CCC(C)C)c2ccccc12	-13	-5	-16	1	67*
CCOc1ccc(/C=C(\C#N)C(=O)NCC2CCCO2)cc1OCC (stereo unspecified)	3	10	-7	-1	64*
OCC1(Cc2ccccc2C(F)(F)F)CCN(Cc2ccccc2)CC1	7	16	-6	0	81*
CC(=O)c1ccc(-c2nnc(CCC(=O)N(C)Cc3c(C)nc4ccccn34)o2)s1	-7	5	-4	2	1
CC(C)N(C)S(=O)(=O)c1ccc(Cl)c(C(=O)O)c1	-14	-12	-9	3	-4
Cc1cc(C)nc(-n2nc(C)cc2NC(=O)CN2CCc3ccccc3C2)n1	-20	14	-2	-1	54*
CCCCCCn1c(=O)c(F)cn(Cc2ccc(OC)c([N+](=O)[O-])c2)c1=O	-12	.	6	3	91*
CC(C)(C)NCc1ccc(OCc2cccs2)cc1	-4	-8	-7	-2	100*
Clc1ccc(/C=N/N2CCCCC2)cc1	-10	-6	17	0	.
Cc1nn(C(=O)Cn2cc([N+](=O)[O-])cn2)c(C)c1Cl	-14	0	-1	0	-7
O=C1OCC(CO)(CO)N=C1NNc1ccccc1Cl	-12	.	-7	0	5
CCC(C)c1ccc(OCCn2ccnc2)cc1 (stereo unspecified)	-16	5	-14	1	60*
C/C(CCc1ccc2c(c1)OCO2)=N\N=C1\NC(=O)CC(C(=O)Nc2ccc(Cl)cc2)S1 (stereo unspecified)	-9	.	-14	3	-7
Fc1cccc(-c2cc3nc4c(c(N5CCN(c6cnccn6)CC5)n3n2)CCCC4)c1	.	25	-13	1	0
COc1ccc(-c2cc(N)n(S(=O)(=O)c3ccc(F)cc3)n2)cc1OC	-11	.	-11	-6	51*
O=[N+]([O-])c1cc(C(F)(F)F)ccc1NCCCN1CCOCC1	0	6	-9	1	88*
Cc1nc2ccccc2c(=O)n1/N=C/c1ccc([N+](=O)[O-])o1	7	-2	-7	0	.
CC(=O)Nc1ccc(NC(=O)CCCc2c[nH]c3ccccc23)cc1	-4	-11	7	-1	-1
COCCN(C(=O)CNC(=O)c1cccs1)C(C(=O)NC(C)(C)C)c1ccccc1 (stereo unspecified)	-4	-33	0	-1	-4
CC1CC(C)CN(C(=S)Nc2ccc(OC(F)F)cc2)C1 (stereo unspecified)	-9	2	-1	1	85*

Bioassay records as filed in PubChem BioAssay.
